Laboratory results as given in ChEMBL document CHEMBL3351606, “Targeting (cellular) lysosomal acid ceramidase by B13: design, synthesis and evaluation of novel DMG-B13 ester prodrugs” (Bioorg Med Chem, 2014).
Values after ≈ are worked out from the molar mass of the structure shown. Active and inactive are the calls of the source. The rule behind the calls is not given here.

How the values were obtained:
[1] = target: T1, Acid ceramidase (Homo sapiens) (UniProt Q13510); test: Inhibition of ACDase in human MCF7 cell lysate using [9,10-3H] De-C16-Cer substrate at 50 uM after 1 hr by scintillation counting analysis; assay type: cell-free
T1 sequence (whole entry): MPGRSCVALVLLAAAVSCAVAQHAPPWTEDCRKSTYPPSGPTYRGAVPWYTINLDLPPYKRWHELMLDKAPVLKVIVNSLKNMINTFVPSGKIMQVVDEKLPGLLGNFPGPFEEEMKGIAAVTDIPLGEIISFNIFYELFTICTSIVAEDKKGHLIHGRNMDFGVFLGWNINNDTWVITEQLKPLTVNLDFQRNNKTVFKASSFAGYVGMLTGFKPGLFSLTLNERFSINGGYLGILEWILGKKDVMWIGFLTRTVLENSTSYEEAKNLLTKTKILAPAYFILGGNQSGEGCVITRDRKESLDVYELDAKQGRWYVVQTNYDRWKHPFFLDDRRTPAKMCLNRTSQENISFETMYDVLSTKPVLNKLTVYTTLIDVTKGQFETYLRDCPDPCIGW
How it was run: (§1)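 ACDase activity in MCF7 lysate (pH 4.5): [9,10-3H] D-e-C16-Cer and compound dried with 0.2% Triton X-100/0.4% cholate, then protein and 0.2 M acetate buffer with 0.5% Triton X-100 (pH 4.5) added; 1 h at 37 °C, stopped with Dole's solution; released [3H]palmitic acid scintillation-counted, pmol/mg protein/h, % control; duplicates.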

[2] = Toxicity in rat; assay type: organism-based; conditions: in vivo
MCF7 [3] = test: Drug formation in human MCF7 cells treated with LCL522 up to 2 to 5 hrs by LC-MS/MS analysis; assay type: ADME, cell-based
How it was run: (§2)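 MCF7 cells (RPMI 1640, 10% FBS) treated with test compound or vehicle (ethanol) over a time course up to 24 h; after washing with cold PBS and scraping, pellets spiked with internal standards, lipids extracted (ethyl acetate/isopropanol/water) and compounds quantified by LC–MS/MS in positive MRM mode against calibration curves, normalized to lipid phosphate; duplicates.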

MCF7 [4] = test: Drug uptake in human MCF7 cells assessed as drug level at 10 uM after 24 hrs by LC-MS/MS analysis; assay type: ADME, cell-based; conditions: mcf7, 24 h; how it was run: as §2
[5] = target: T1, Acid ceramidase (Homo sapiens); test: Inhibition of ACDase in human MCF7 cell lysate using [9,10-3H] De-C16-Cer substrate at 20 uM after 1 hr by scintillation counting analysis; assay type: cell-free; how it was run: as §1
[6] = target: T1, Acid ceramidase (Homo sapiens); test: Inhibition of ACDase in human MCF7 cells at 10 uM after 1 hr by cellular/scintillation counting analysis; assay type: cell-based
How it was run: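 MCF7 cells treated 1 h with compound or vehicle, washed in cold PBS and scraped; lysate ACDase activity then measured at pH 4.5 with [9,10-3H] D-e-C16-Cer, 1 h at 37 °C, released [3H]palmitic acid counted; pmol/mg protein/h, % control; quadruplicates.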

MCF7 [7] = test: Reduction in Sph level in human MCF7 cells at 10 uM after 1 hr by LC-MS/MS analysis; assay type: ADME, cell-based; conditions: MCF7, 1 h
How it was run: (§3)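 MCF7 cells treated 1 h with compound or ethanol vehicle; pellets spiked with internal standards, lipids extracted and Sph and total Cer quantified by LC–MS/MS in MRM mode, expressed as pmol per nmol lipid phosphate and as % of control; duplicates.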

MCF7 [8] = test: Induction in Cer level in human MCF7 cells at 10 uM after 1 hr by LC-MS/MS analysis; assay type: functional; how it was run: as §3
MCF7 [9] = test: Effect on lysosomal stability in human MCF7 cells assessed as increase in Lysotracker Red uptake at 10 uM after 5 hrs by FACS analysis; assay type: ADME, cell-based; conditions: mcf7, 5 h
How it was run: (§4)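 MCF7 cells seeded overnight, medium switched to 2% FBS with compound in ethanol or ethanol alone, 1 or 5 h at 37 °C, then Lysotracker Red DND-99 200 nM for 30 min at 37 °C. Cells trypsinized, washed and analysed by FACS (564–606 nm), at least 10,000 events per sample; lower fluorescence read as higher lysosomal pH; triplicates, % of control.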

MCF7 [10] = test: Drug formation in human MCF7 cells treated with LCL596 up to 2 to 5 hrs by LC-MS/MS analysis; assay type: ADME, cell-based; how it was run: as §2
Acid ceramidase = target: T2, Acid ceramidase (Homo sapiens, UniProt Q13510); test: Inhibition of ACDase in human MCF7 cell lysate using [9,10-3H] De-C16-Cer substrate after 1 hr by scintillation counting analysis
T2 sequence (Q13510 whole entry): T1 sequence (whole entry)

MCF7 [11] = test: Reduction in Sph level in human MCF7 cells at 30 uM by LC-MS/MS analysis; assay type: functional, cell-based
MCF7 [12] = test: Reduction in Sph level in human MCF7 cells at 50 uM after 5 hrs by LC-MS/MS analysis; assay type: functional; conditions: MCF7, 5 h
MCF7 [13] = test: Reduction in Sph level in human MCF7 cells at 50 uM after 24 hrs by LC-MS/MS analysis; assay type: functional; conditions: MCF7, 24 h
MCF7 [14] = test: Induction in Cer level in human MCF7 cells at 50 uM after 1 hr by LC-MS/MS analysis; assay type: functional
MCF7 [15] = test: Induction in Cer level in human MCF7 cells at 50 uM after 24 hrs hr by LC-MS/MS analysis; assay type: functional
[16] = Solubility in water at 25 degC; assay type: physicochemical
MCF7 [17] = test: Effect on lysosomal stability in human MCF7 cells assessed as recovery of Lysotracker Red uptake at 10 uM after 5 hrs by FACS analysis; assay type: functional, cell-based; how it was run: as §4
[18] = target: T1, Acid ceramidase (Homo sapiens); conditions: MCF7, 50 uM
[19] = target: T1, Acid ceramidase (Homo sapiens); conditions: MCF7, 50 uM; remark: listed apart in the source
[20] = target: T1, Acid ceramidase (Homo sapiens); conditions: MCF7, 50 uM; remark: listed apart in the source
[21] = system: Alkaline ceramidase 2 (Homo sapiens); test: Inhibition of AlkCDase in microsomes of human HeLa cells using D-e-C18:1-Cer substrate up to 250 uM after 30 mins
MCF7 [22] = test: Reduction in alpha-ACDase level in human MCF7 cells at 10 uM by scintillation counting analysis; assay type: functional, cell-based; conditions: in the assay text read “Western blot analysis” for “scintillation counting analysis”, TDE = time-dependent effect
How it was run: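 MCF7 cells treated 1 and 5 h with compound or vehicle; lysates (35 µg protein) run on SDS gels, blotted, probed with mouse monoclonal anti-ACDase and HRP secondary; bands of the cleaved alpha-ACDase chain quantified by densitometry, normalized to actin, % control.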

MCF7 [23] = test: Reduction in Sph level in human MCF7 cells at 1 uM after 1 hr by LC-MS/MS analysis; assay type: ADME, cell-based; conditions: MCF7, 1 h, read-out: INH; how it was run: as §3
MCF7 [24] = test: Reduction in Sph level in human MCF7 cells at 1 uM after 5 hrs by LC-MS/MS analysis; assay type: ADME, cell-based; conditions: MCF7, 5 h
[25] = target: Neutral ceramidase (Homo sapiens) (UniProt Q9NR71); test: Inhibition of NCDase in human HeLa cells expressing ASAH2 assessed as increase in Sph level at 10 uM after 1 hr by LC-MS/MS analysis; assay type: cell-based
Neutral ceramidase (Homo sapiens), sequence (Q9NR71 whole entry): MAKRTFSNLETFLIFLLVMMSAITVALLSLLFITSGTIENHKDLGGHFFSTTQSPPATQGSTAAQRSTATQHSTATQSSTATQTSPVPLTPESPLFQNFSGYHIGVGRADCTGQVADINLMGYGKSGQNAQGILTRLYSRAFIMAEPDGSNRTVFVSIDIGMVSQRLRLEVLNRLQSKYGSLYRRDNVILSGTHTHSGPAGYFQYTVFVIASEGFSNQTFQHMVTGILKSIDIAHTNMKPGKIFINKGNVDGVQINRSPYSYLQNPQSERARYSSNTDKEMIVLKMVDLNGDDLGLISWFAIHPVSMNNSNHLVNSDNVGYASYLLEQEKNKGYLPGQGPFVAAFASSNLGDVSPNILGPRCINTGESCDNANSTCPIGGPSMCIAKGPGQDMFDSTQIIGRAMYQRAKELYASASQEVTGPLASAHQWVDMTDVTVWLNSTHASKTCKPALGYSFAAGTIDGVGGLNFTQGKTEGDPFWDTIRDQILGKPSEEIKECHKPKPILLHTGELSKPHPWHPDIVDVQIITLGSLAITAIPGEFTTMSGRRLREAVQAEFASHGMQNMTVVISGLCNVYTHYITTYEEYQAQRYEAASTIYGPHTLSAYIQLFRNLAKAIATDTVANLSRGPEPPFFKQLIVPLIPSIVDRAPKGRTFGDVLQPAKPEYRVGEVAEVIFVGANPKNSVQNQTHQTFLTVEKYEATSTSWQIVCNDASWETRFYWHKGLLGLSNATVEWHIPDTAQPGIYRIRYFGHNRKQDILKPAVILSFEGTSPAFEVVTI
How it was run: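 HeLa cells stably carrying ACER2, ASAH2 or empty vector, grown to 60% confluence, given tetracycline 5 ng/mL overnight, then treated 1 h with compound (1 or 10 µM) or ethanol; sphingolipids extracted and Sph measured by LC–MS/MS per nmol lipid phosphate, also given as Sph ratio of ACER2 or ASAH2 cells to vector cells.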

[26] = target: T3, Sphingomyelin phosphodiesterase (Homo sapiens) (UniProt P17405); test: Inhibition of lysosomal ASMase activity in human MCF7 cells assessed as [methyl-14C]choline release at 10 uM after 1 hr; assay type: cell-based
T3 sequence (whole entry): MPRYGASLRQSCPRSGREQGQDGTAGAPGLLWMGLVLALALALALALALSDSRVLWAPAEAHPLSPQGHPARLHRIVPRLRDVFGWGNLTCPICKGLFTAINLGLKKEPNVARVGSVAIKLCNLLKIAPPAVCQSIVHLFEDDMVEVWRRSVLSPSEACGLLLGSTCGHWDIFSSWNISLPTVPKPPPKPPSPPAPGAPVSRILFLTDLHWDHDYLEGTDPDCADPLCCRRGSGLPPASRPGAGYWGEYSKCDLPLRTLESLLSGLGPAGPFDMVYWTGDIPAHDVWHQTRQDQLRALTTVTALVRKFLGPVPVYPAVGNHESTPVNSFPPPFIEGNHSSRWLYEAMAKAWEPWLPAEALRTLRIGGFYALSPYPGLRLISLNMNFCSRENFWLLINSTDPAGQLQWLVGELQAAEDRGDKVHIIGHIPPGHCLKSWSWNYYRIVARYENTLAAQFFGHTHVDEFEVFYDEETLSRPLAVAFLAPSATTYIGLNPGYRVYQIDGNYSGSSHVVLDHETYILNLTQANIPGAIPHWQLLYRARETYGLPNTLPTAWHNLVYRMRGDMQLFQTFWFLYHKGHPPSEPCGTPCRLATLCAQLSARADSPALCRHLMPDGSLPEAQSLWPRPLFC
How it was run: (§5)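 MCF7 cells treated 1 h with compound or vehicle, lysed in 0.2% Triton X-100/50 mm Tris-HCl pH 7.4 with EDTA and protease/phosphatase inhibitors; clarified lysate incubated with 100 µM porcine brain SM plus choline-[methyl-14C] SM in Triton micelles, 250 mM sodium acetate pH 5.0, 1.0 mM EDTA, 30 min at 37 °C; aqueous-phase 14C counted after Folch extraction; triplicates, % control.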

[27] = target: T3, Sphingomyelin phosphodiesterase (Homo sapiens); test: Inhibition of lysosomal ASMase activity in human MCF7 cells assessed as [methyl-14C]choline release at 1 uM after 1 hr; assay type: cell-based; how it was run: as §5
MCF7 [28] = test: Reduction in alpha-ACDase level in human MCF7 cells at 1 uM by Western blot analysis
[29] = target: Neutral ceramidase (Homo sapiens) (UniProt Q9NR71); test: Inhibition of NCDase in human MCF7 cells assessed as release of [3H] palmitic acid at 10 uM after 1 hr
[30] = system: Alkaline ceramidase 2 (Homo sapiens); test: Inhibition of AlkCDase in human HeLa cells expressing […] assessed as increase in Sph level at 10 uM after 1 hr by LC-MS/MS analysis
[31] = system: Alkaline ceramidase 2 (Homo sapiens); test: Inhibition of AlkCDase in human HeLa cells expressing […] assessed as fold increase in Sph level at 1 uM after 1 hr by LC-MS/MS analysis
[32] = system: Alkaline ceramidase 2 (Homo sapiens); test: Inhibition of AlkCDase in human HeLa cells expressing […] assessed as fold increase in Sph level at 10 uM after 1 hr by LC-MS/MS analysis

Row | Compound | inhibition [1] | LD50 [2] | Drug metabolism (MCF7 [3]) | Drug uptake (MCF7 [4]) | inhibition [5] | inhibition [6] | inhibition at 10 µM (MCF7 [7]) | Activity (MCF7 [8]) | solubility [16] | Activity (MCF7 [17]) | also measured
1 | CCCCCCCCCCCCCC(=O)N[C@H](COC(=O)CN(C)C)[C@H](O)c1ccc([N+](=O)[O-])cc1.Cl | Active | 3900 mg/kg | metabolite_detected | Active | Active | Active | 60% | inactive | – | – | Activity (MCF7 [9]): 180%
2 | CCCCCCCCCCCCCC(=O)N[C@H](CO)[C@H](OC(=O)CN(C)C)c1ccc([N+](=O)[O-])cc1.Cl | Active | 3900 mg/kg | – | Active | Active | Active | 60% | inactive | – | – | Drug metabolism (MCF7 [10]): metabolite_detected
3 | CCCCCCCCCCCCCC(=O)N[C@H](CO)[C@H](O)c1ccc([N+](=O)[O-])cc1 | 95% | – | metabolite_detected | – | – | Active | – | – | 0.008 mg/mL (≈ 18.9 µM) | inactive | IC50 (Acid ceramidase): 27.7 µM; inhibition (MCF7 [11]): Active; inhibition at 50 µM (MCF7 [12]): 70%; inhibition at 50 µM (MCF7 [13]): 40%; Activity (MCF7 [14]): 140%; Activity (MCF7 [15]): 270%; inhibition [18]: 50%; inhibition [19]: 20%; inhibition [20]: 40%; inhibition [21]: inactive
4 | CCCCCCCCCCCCCC(=O)N[C@H](COC(=O)CN(C)C)[C@H](OC(=O)CN(C)C)c1ccc([N+](=O)[O-])cc1.Cl | Active | 3900 mg/kg | – | 27% | Active | Active | 97% | 130% | 430 mg/mL | Active | inhibition (MCF7 [22]): tde; inhibition at 1 µM (MCF7 [23]): 80%; inhibition at 1 µM (MCF7 [24]): 50%; inhibition [25]: inactive; inhibition [26]: 85%; inhibition [27]: 30%; Activity (MCF7 [28]): inactive; inhibition [29]: inactive; inhibition [30]: Active; fold change (FC) [31]: 2; fold change (FC) [32]: 5
